Experimental data as given in article PMC4397581 (Nature chemical biology, 2015).

Assays:
[1] = tested on: human neutrophils; assay: Human NET assay; format: cell-based; conditions: S. aureus, 5 bacteria per neutrophil, versus vehicle
In short: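 S. aureus was grown 20 h shaking in LB at 37 °C, washed in ice-cold PBS and added at 5× MOI for 3 h at 37 °C. Cells were fixed in 2% PFA and stained with Hoechst 33342. Confocal imaging was used, with algorithmic classification as lobulated, delobulated or diffused NETs, from 60 fields across 3 wells per treatment.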

[2] = tested on: mouse neutrophils; assay: Mouse NET assay; format: cell-based; conditions: 10 µM pre-treatment, ionomycin
In short: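 Mouse peripheral blood neutrophils were isolated by density centrifugation plus hypotonic lysis (>90% pure). They were settled 15 min on uncoated glass-bottom wells in RPMI/10 mM HEPES at 37 °C, given compound or vehicle for 20 min, then stimulated with 4 µM ionomycin for 2 h at 37 °C. Cells were fixed in 2% PFA overnight at 4 °C, permeabilised, blocked, and stained with anti-citrullinated H3 (0.3 µg/mL, overnight 4 °C), a fluorescent secondary and Hoechst 33342. Fluorescence microscopy was used for blinded scoring of H3Cit+ cells and spread NETs by nuclear morphology.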

[3] = tested on: histone deacetylases 1–11; assay: Histone deacetylase selectivity; format: biochemical; conditions: for inhibition of histone deacetylases 1–11: at 100 µM; for Activation of HDACs: up to 100 µM
[4] = tested on: panel of 50 unrelated proteins; assay: Off-target panel
[5] = target: PAD4 (Homo sapiens, UniProt Q9UM07); assay: PAD4 FP binding assay; conditions: 10 nM GSK215, mean of replicates
Sequence of PAD4 (Q9UM07 whole entry): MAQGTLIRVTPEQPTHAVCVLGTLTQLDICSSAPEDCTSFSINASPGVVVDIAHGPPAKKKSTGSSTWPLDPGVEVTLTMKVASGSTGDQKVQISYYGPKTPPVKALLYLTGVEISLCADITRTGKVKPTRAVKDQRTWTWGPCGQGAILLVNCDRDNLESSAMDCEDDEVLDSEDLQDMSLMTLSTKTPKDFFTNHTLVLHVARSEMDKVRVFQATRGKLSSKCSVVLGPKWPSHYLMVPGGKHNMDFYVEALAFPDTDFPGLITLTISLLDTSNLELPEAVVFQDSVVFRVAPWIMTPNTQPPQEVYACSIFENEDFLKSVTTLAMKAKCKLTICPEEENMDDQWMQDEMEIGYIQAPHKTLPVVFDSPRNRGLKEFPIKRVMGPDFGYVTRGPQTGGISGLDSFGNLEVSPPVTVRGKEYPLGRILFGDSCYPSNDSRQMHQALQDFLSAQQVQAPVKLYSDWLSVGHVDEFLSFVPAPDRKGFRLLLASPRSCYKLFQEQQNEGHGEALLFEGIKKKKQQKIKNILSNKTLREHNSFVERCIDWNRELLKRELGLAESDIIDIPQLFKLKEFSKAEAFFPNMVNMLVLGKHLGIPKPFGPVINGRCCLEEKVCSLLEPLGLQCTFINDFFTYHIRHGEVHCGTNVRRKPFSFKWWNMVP

IC50 ([5]; PAD4 FP Binding Assay IC50, 0 mM Ca, 0 mM Ca) [nM] | IC50 ([5]; PAD4 FP Binding Assay IC50, 2 mM Ca, 2 mM Ca) [nM] | SMILES | Diffused NETs [1] | Histone H3 citrullination [2] | NET formation [2] | inhibition of histone deacetylases 1–11 [3] [%] | Activation of HDACs [3] | Off-target activity against a panel of 50 unrelated proteins [4]
 |  | CCn1c(-c2nc3ccc(C(=O)N4CCCC(N)C4)cc3n2C)cc2ccccc21 (centres unmarked) [GSK106, (3-Aminopiperidin-1-yl)(2-(1-ethyl-1H–indol-2-yl)-1-methyl-1H-benzo[d]imidazol-6-yl)methanone] | ineffective | ineffective | ineffective |  |  | 
200 | 1000 | CCn1c(-c2nc3cc(C(=O)N4CCC[C@@H](N)C4)cc(OC)c3n2C)cc2cccnc21 [GSK199, (R)-(3-Aminopiperidin-1-yl)(2-(1-ethyl-1H-pyrrolo[2,3-b]pyridin-2-yl)-7-methoxy-1-methyl-1H-benzo[d]imidazol-5-yl)methanone] | less marked inhibition | produced the same effect | produced the same effect | < 50 | partial activation of HDACs 1 and 8 at high concentrations | negligible off-target activity
 |  | COc1cc(C(=O)N2CC[C@@H](O)[C@@H](N)C2)cc2nc(-c3cc4ccccc4n3CC3CC3)n(C)c12 [GSK484, ((3S,4R)-3-Amino-4-hydroxypiperidin-1-yl)(2-(1-(cyclopropylmethyl)-1H-indol-2-yl)-7-methoxy-1-methyl-1H-benzo[d]imidazol-5-yl)methanone] | clear, statistically-significant reduction | dramatically diminished | dramatically diminished | < 50 | no activation across HDACs 1–11 | negligible off-target activity
